Laboratory results as given in ChEMBL document CHEMBL4665795, “Synthesis and Evaluation of 4-Hydroxycoumarin Imines as Inhibitors of Class II Myosins” (J Med Chem, 2020).
pIC50, pKd, pKi: −log10 of the molar value. The source made the active and inactive calls. The calls are words filed in the database; no cut-off is given here.

Assays:
[1] = Selectivity ratio of IC50 for actin-activated bovine heart muscle myosin 2 to IC50 for actin-activated rabbit skeletal muscle myosin 2
Mus musculus [2] = organism: Mus musculus; assay: Inhibition of C57Bl6 mouse skeletal muscle myosin assessed as inhibition of phrenic nerve stimulation-induced contraction in mouse diaphragm at 100 uM relative to control
In short: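 Mouse phrenic nerve-hemidiaphragm preparation used ex vivo. Muscle contraction evoked by phrenic nerve stimulation, recorded with and without compound.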

[3] = Kinetic solubility in pH 7.4 PBS incubated for 1 hr; type: physicochemical; conditions: for Kinetic_solubility: buffer, pH 7.4, 1 h
[4] = Inhibition of rabbit skeletal muscle myosin 2 assessed as reduction in actin-sliding velocity incubated for 1 min by inverted microscopic analysis; set-up: species or system Oryctolagus cuniculus
In short: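 In vitro motility assay at 30 °C with skeletal myosin loaded at 100 µg mL-1 on a coverslip. Fluorescent actin filament sliding velocity recorded across compound concentrations. IC50 obtained by curve fit.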

Mus musculus [5] = organism: Mus musculus; assay: Inhibition of C57Bl6 mouse […] assessed as reduction in action potential in mouse diaphragm at 100 uM
[6] = Inhibition of actin-activated rabbit skeletal muscle myosin 2 assessed as phosphate level incubated for 6 to 24 mins by spectrophotometric method; set-up: species or system Oryctolagus cuniculus
In short: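 Actin-activated ATPase run at 30 °C in assay buffer with 32 µM actin and 2 mM ATP. Phosphate production followed over time by absorbance in stopped-time format. IC50 from four-parameter logistic fit. N is the number of fully independent titrations.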

HL-60 = assay: Cytotoxicity against human HL-60 cells assessed as reduction in cell viability incubated for 48 hrs by hemocytometer based trypan-blue exclusion assay; conditions: HL-60, 48 h
[7] = Competitive binding affinity to skeletal myosin S1 (unknown origin) assessed as reduction in Blebbistatin-induced fluorescence intensity incubated for 1 hr by fluorescence based assay; set-up: species or system Homo sapiens
[8] = Binding affinity to skeletal myosin S1 (unknown origin) assessed as fluorescence intensity in presence of ATP; set-up: species or system Homo sapiens
In short: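 Skeletal myosin S1 binding read by fluorescence of 2 µM blebbistatin probe (λex 440 nm, em 560 nm) in assay buffer with 1 mM ATP at 22-25 °C. Signal without S1 was subtracted and normalised to Fmax. Direct Kd came from S1 titration fit to a quadratic single-site equation. Competition used 1 µM S1 and 1 hr incubation with analog; IC50 from a four-parameter fit was converted to Ki. N = 1.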

[9] = Inhibition of actin-activated rabbit skeletal muscle myosin 2; set-up: species or system Oryctolagus cuniculus
[10] = Half life in pH 7.4 PBS at 100 uM by UV-VIS spectroscopic method; type: physicochemical

Compound | Ratio IC50 [1] | inhibition (Mus musculus [2]) | inhibition (Mus musculus [5]) | pIC50 [6] | further results
C/C(=N\Cc1ccccn1)c1c(O)c2ccccc2oc1=O | 3.2 | 86% | Active | 5.17 | 
C/C(=N\Cc1ccccc1)c1c(O)c2ccccc2oc1=O | 9.1 |  |  | 6.10 | pIC50 (HL-60): 3.10; Kinetic_solubility [3]: 103 µM; pIC50 [7]: 5.28; pKi [7]: 6.10
C/C(=N\Nc1ccccc1)c1c(O)c2ccccc2oc1=O | 13.5 |  |  | 5.70 | 
CCC(C)/N=C(\C)c1c(O)c2ccccc2[nH]c1=O (configuration not stated) |  | 98% | Active | ≤ 4.00 | 
C/C(=N\Cc1cccnc1)c1c(O)c2ccccc2oc1=O | 5.6 |  |  | 5.52 | 
C/C(=N\Cc1ccccc1)c1c(O)c2ccccc2[nH]c1=O |  | 16% |  | ≤ 4.00 | 
C/C(=N\C(C)C)c1c(O)c2ccccc2[nH]c1=O |  | 18% |  | ≤ 4.00 | 
CCC/N=C(\C)c1c(O)c2ccccc2[nH]c1=O |  | 41% |  | ≤ 4.00 | 
C/C(=N\CCO)c1c(O)c2ccccc2[nH]c1=O |  | 94% | Active | ≤ 4.00 | 
CCCCC/N=C(\C)c1c(O)c2ccccc2[nH]c1=O |  | 99% | Active | ≤ 4.00 | 
C/C(=N\CC1CCCCC1)c1c(O)c2ccccc2[nH]c1=O |  | 72% | Active | ≤ 4.00 | 
CCCCC/N=C(\C)c1c(O)c2cc([N+](=O)[O-])ccc2oc1=O |  |  |  | ≤ 4.00 | 
CCCC/N=C(\C)c1c(O)c2ccccc2[nH]c1=O |  | 48% |  | ≤ 4.00 | 
C/C(=N\CC(C)C)c1c(O)c2ccccc2[nH]c1=O |  | 71% | Active | ≤ 4.00 | 
Cc1ccc2c(c1)C(=O)[C@]1(O)CCN(c3ccccc3)C1=N2 |  | 99% | Active | 6.30 | pKd [8]: 6.40; pIC50 [9]: 8.00
CCC/C(=N\Cc1ccccc1)c1c(O)c2ccccc2oc1=O |  |  |  | ≤ 4.00 | 
C/C(=N\Cc1ccncc1)c1c(O)c2ccccc2oc1=O | > 12 | 98% | inactive | 5.07 | half-life at 100 µM [10]: 84 h; solubility kinetic at 1 h ([3]; PBS, pH 7.4, read-out: Kinetic_solubility): > 400 µM
C/C(=N\OCc1ccccc1)c1c(O)c2ccccc2oc1=O |  |  |  | ≤ 4.00 | 
C/C(=N\Cc1ccccc1)c1c(O)c2cc([N+](=O)[O-])ccc2oc1=O |  |  |  | ≤ 4.00 | 
CCCC/N=C(\C)c1c(O)c2ccccc2n(C)c1=O |  |  |  | ≤ 4.00 | 
CC/C(=N\Cc1ccccc1)c1c(O)c2ccccc2oc1=O |  |  |  | ≤ 4.00 | 

The next lines start with results.

Ratio IC50 [1] | inhibition (Mus musculus [2]) | inhibition (Mus musculus [5]) | pIC50 [6] | Compound | further results
2.8 | 96% | inactive | 5.68 | CCCC/N=C(\C)c1c(O)c2ccccc2oc1=O | Kinetic_solubility [3]: 607 µM; pIC50 [4]: 5.55
9.9 |  |  | 6.10 | C/C(=N\Cc1ccc(C)cc1)c1c(O)c2ccccc2oc1=O | 
 |  |  | ≤ 4.00 | C/C(=N\Cc1ccccc1C)c1c(O)c2ccccc2oc1=O | 
 | 73% | Active | ≤ 4.00 | CC(=N)c1c(O)c2ccccc2oc1=O | 
1 | 87% | Active | 4.04 | C/C(=N\CCO)c1c(O)c2ccccc2oc1=O | pIC50 (HL-60): 3.23
3.3 |  |  | 5.70 | CCCCC/N=C(\C)c1c(O)c2ccccc2oc1=O | 
 | 94% | Active | ≤ 4.00 | C/C(=N\C(C)C)c1c(O)c2ccccc2oc1=O | 
 | 21% |  | ≤ 4.00 | CCC(C)/N=C(\C)c1c(O)c2ccccc2oc1=O (configuration not stated) | 
2.4 |  |  | 5.92 | CCCCCC/N=C(\C)c1c(O)c2ccccc2oc1=O | 
1.2 | 72% | Active | 4.51 | C/C(=N\CCCO)c1c(O)c2ccccc2oc1=O | 
2.1 |  |  | 4.33 | CC/N=C(\C)c1c(O)c2ccccc2oc1=O | 
< 0.34 | 22% |  | ≤ 4.00 | C/C(=N\CC(C)C)c1c(O)c2ccccc2oc1=O | 
1.7 |  |  | 4.51 | CCC/N=C(\C)c1c(O)c2ccccc2oc1=O | 
 | 80% | Active | ≤ 4.00 | C/N=C(\C)c1c(O)c2ccccc2oc1=O | pIC50 (HL-60): 3.39
0.5 |  |  | 5.00 | C/C(=N\Cc1cccc(C)c1)c1c(O)c2ccccc2oc1=O | 
